# High-throughput results (PubChem BioAssay)
# D1 allo mod: D1 dopamine receptor (human) allosteric modulation. P21728. HEK293 D1, CRE-luciferase, dopamine EC30 potentiation; actives deviate in either direction. B-score at 10 µM. 58,000 tested, 5.9% active;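 active = luminescence count or its row- and column-corrected plate score outside the 99.7% band of the plate's sample wells, on either side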
# HEK293 NFkB inh: inhibitors of the PMA/ionomycin-induced NF-kB reporter in HEK293 cells. HEK-293 NF-kB luciferase reporter, luminescence. inhibition, % at 3 µM. 62,000 tested, 0.21% active. AID 465;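 active = inhibition above the mean of all tested compounds plus 3 SD, cut at about 40% in these data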;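 note: 0% = stimulated DMSO wells and 100% = 10 µM reference inhibitor 5653914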
#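 System – HEK-293 cells with stable firefly luciferase reporter driven by four HIV NF-kB elements · Doses – one dose, 3 µM · Schedule – 1 h compound pre-incubation, 16 h PMA/ionomycin at 37 °C · Technique – luminescence from luciferase substrate reagent · Measure – percent inhibition normalized per plate to DMSO and reference-inhibitor controls · Replicates – tested once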
# DAT uptake mod: human DAT dopamine uptake with cocaine, either direction | AID 449768 | LLC-PK1 hDAT cells, [14C]-dopamine uptake with cocaine IC80; actives deviate in either direction | Q01959 | 110,000 tested, 1.3% active | B-score at 10 µM;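 active = Z score or B-score, a plate-position-corrected score, falls beyond the plate's 99.7% confidence bounds, in either direction; inactive = both scores lie inside the 99.7% bounds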;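 note: scored against the spread of the other compound wells on the same plate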
# M1 agonist: activates the M1 muscarinic receptor. 64,000 tested, 3% active. CHO-M1 cells, Fluo-4 calcium fluorescence, agonist mode; hits give high values. B-score at 10 µM;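 active = fluorescence rise, raw or as B-score row- and column-corrected plate score, outside the 99.7% band of its plate's samples, either direction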
# Jurkat tox 60K: cytotoxic compounds reducing Jurkat cell viability | Jurkat E6.1 viability, ATP luminescence, 48 h | 56,000 tested, 1.2% active | inhibition, % at 4 µM;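 active = inhibition above the mean inhibition of all tested compounds plus 3 SD, cut at about 28% in these data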
# M1 antagonist: blocks the rat M1 muscarinic receptor response to acetylcholine | 64,000 tested, 3.4% active | AID 628 | P08482 | B-score at 10 µM | CHO-M1 cells, Fluo-4 calcium, ACh EC80 antagonist mode; hits give low values;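 active = calcium fluorescence response, raw or row-and-column corrected B-score, differing from the plate sample mean either way at a set confidence level, mostly lower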
# Target sequence (P08482 whole entry, looked up): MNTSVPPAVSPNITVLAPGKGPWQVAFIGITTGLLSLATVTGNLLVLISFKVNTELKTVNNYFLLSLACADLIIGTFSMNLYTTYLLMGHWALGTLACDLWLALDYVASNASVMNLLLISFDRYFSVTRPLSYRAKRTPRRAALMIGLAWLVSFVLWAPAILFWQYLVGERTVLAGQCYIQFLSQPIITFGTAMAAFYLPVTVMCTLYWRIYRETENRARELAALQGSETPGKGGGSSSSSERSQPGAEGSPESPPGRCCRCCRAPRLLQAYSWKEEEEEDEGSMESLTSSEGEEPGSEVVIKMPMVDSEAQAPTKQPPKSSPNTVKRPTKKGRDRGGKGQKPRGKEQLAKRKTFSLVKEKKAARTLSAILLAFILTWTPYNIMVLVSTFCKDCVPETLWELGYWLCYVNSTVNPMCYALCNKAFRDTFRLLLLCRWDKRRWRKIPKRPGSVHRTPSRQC
# The depositor's hits bear a star; . = not tested or not shown. Hits are enriched below; roughly 7.6% of the tested compounds scored in any of these assays.
SMILES,D1 allo mod,HEK293 NFkB inh,DAT uptake mod,M1 agonist,Jurkat tox 60K,M1 antagonist
Cc1oc(-c2ccc(Cl)cc2)nc1CN1CCC(C(=O)N2CCN(Cc3ccccc3)CC2)CC1,0.32,-8,.,2,13,-1.8
Cc1ccc(-c2cc3c(nn2)-c2ccccc2C3=O)cc1,-5.7*,62*,.,0.71,16,-0.24
COc1ccc(C)cc1-n1nnnc1SCn1nnc2ccccc2c1=O,0.01,7,-0.092,-0.64,8,-0.032
Cn1c(=O)oc2cc(S(=O)(=O)N3CCN(c4ccccn4)CC3)ccc21,-0.66,2,-1,0.16,-20,-0.01
O=C1C2C3CCCC3=C3CCCC3C2C(=O)N1c1cccc(Cl)c1 (stereo not drawn),-0.28,8,0.68,-0.53,-2,0.18
CCOC(=O)Cn1cc(C=O)c2ccccc21,.,.,-10*,.,.,.
CC(C)(C)C(=O)Nc1ccc(C(=O)Nc2cccnc2)cc1,.,.,-0.27,.,.,.
O=S(=O)(NCc1ccccn1)c1ccccc1,.,.,-2.9*,.,.,.
CCC1(CC)Cc2ccccc2-c2nc(NCCO)[nH]c(=O)c21,.,.,-2.7*,.,.,.
COC(=O)c1cccc(C23CC4(C2)[C@H](CN(Cc2cccnc2)[C@@H]4c2ccccc2)C3c2ccc(Cl)nc2)c1 (stereo partly drawn),.,.,-0.042,.,.,.
Cc1oc2cc3c(C(=O)OCCN(C)C)c(C)oc3cc2c1C(=O)OCCN(C)C,-3.4*,78*,.,0.86,6,0.5
Cc1ccc2oc(=O)c3cnn(CC(=O)N4CCCc5ccccc54)c3c2c1,1.6,-10,-0.2,-0.018,-11,2.1*
CCCc1cc2c(=O)c(-c3ccc4c(c3)OCCO4)c(C)oc2cc1OS(C)(=O)=O,.,.,2.8*,.,.,.
CC1CCc2c(sc3nn[nH]c(=O)c23)C1 (stereo not drawn),.,.,0.27,.,.,.
COc1ccc(C2C=C(c3ccc(C)cc3)Nc3ncnn32)cc1 (stereo not drawn),.,.,.,33*,.,-0.44
COc1ccccc1N1CCN(C(=O)c2c(-c3ccccc3)noc2C)CC1,-0.069,22,2,2.9,88*,-0.85
CN(C)CCSc1nc(-c2ccccc2)nc2c1COC(C)(C)C2,.,.,3*,.,.,.
Cc1cc(C)c(C2=CC(c3ccccc3)n3ncnc3N2)cc1C (stereo not drawn),.,.,-0.097,.,.,.
CCOc1ccccc1OCCOc1ccc(F)cc1,.,.,-0.26,.,.,.
CCC1CCCCN1C(=O)COC(=O)c1n[nH]c2ccccc12 (stereo not drawn),.,.,0.47,.,.,.
C=CCNC(=O)C1CCN(c2nc(C)cc(-c3ccccc3)n2)CC1,-1.6,-42,0.19,-0.71,-2,0.29
COc1ccccc1C(=O)NCCc1nc2ccccc2n1C,-0.11,10,-0.13,1.5,.,0.079
COc1ccc(CC(=O)Nc2cccc(-c3nnc(-c4ccco4)o3)c2)cc1,.,.,-0.081,2.4,.,-0.55
N#Cc1sc2nc(-c3cccs3)cc(-c3ccc(Cl)cc3)c2c1N,.,.,0.65,.,.,.
CC(=O)Oc1cc2c(C(=O)NCc3ccncc3)c(C)oc2c2ccccc12,-0.94,6,0.19,6.1*,-2,2*
SMILES,D1 allo mod,HEK293 NFkB inh,DAT uptake mod,M1 agonist,Jurkat tox 60K,M1 antagonist
C=CCn1c(SCc2ccccc2)nnc1-c1cccnc1,0.34,0,0.2,-0.61,-3,-0.72
O=C(Nc1ccc(CN2CCOCC2)cc1)c1cc2ccccc2o1,-4.9*,-22,1.3,0.087,0,0.52
COc1nc(NCC(C)C)nc(Oc2ccc(=O)n(-c3ccccc3)n2)n1,.,13,-0.23,-0.55,8,0.028
CC1CCC2(CC1)NC(=O)c1ccccc1O2 (stereo not drawn),-2.4*,4,0.35,-0.21,-5,0.16
O=C1CC(=C(c2ccccc2)c2ccccc2)C(=O)N1CCCCN1CCN(c2cccc(Cl)c2)CC1,.,.,-1,.,.,.
Cc1nc(SC2CCOC2=O)c2c(C)c(C)sc2n1 (stereo not drawn),.,.,-0.49,.,.,.
Cc1ccc(N(Cc2cc(=O)[nH]c3ccccc23)C(=O)c2ccco2)cc1,2.6,18,1.1,-0.57,5,-0.46
COc1ccccc1-n1c(N)c(C(=O)NCC2CCCO2)c2nc3ccccc3nc21 (stereo not drawn),.,.,4.2*,-0.26,.,-0.39
Cn1c(=O)c2cc(S(=O)(=O)NCCC(=O)NC3CCCCCCC3)ccc2n(C)c1=O,-3.6*,15,-0.095,0.55,1,0.99
CCCCN(CCCNc1ncnc2nc[nH]c12)c1ccccc1,-3.5*,17,1.1,-0.54,3,-0.57
CCN(CC)c1cc(C)c2ccccc2n1,.,.,0.47,.,.,.
O=P(CCCCCCCCCP(=O)(c1ccccc1)c1ccccc1)(c1ccccc1)c1ccccc1,.,.,2.9*,.,.,.
CCC(=O)N1CCN(c2cc(C)ccc2C)CC1,1.1,7,-0.61,0.016,-6,0.61
CCCCNc1ncnc2c1cnn2-c1ccccc1,-3.6*,-27,1.5,0.81,90*,0.25
CCn1c(C)cc2c(c1=O)C(c1ccccc1Br)C(C#N)=C(N)O2 (stereo not drawn),-2.4,5,.,.,1,.
COc1ccccc1-n1cnc(N)c1C(=O)c1ccccc1,0.24,12,-1,0.28,36*,-0.67
CCCC(=O)c1cc(F)c(N2CCN(S(=O)(=O)c3ccccc3)CC2)cc1C,-0.51,.,-0.005,0.75,.,0.074
O=C(O)CSc1nnc(-c2ccc(S(=O)(=O)N3CCCC3)cc2)n1Cc1ccco1,-4.1*,3,-0.0035,-0.046,-5,0.83
COc1cccc(C(=O)OC(C)CN2CCCC2)c1 (stereo not drawn),0.43,13,0.55,1,0,-2.3
Cc1noc(C)c1S(=O)(=O)N(CC(=O)N1CCCC1)c1ccc(C(C)C)cc1,0.094,22,0.42,-0.6,5,-1.1
CCOCCN1CCN(c2c(CC)c(C)nc3cc(-c4cc(OC)cc(OC)c4)nn23)CC1,.,.,2*,.,.,.
O=c1c2c3c(sc2n2cnnc2n1-c1ccccc1)N(Cc1ccccc1)CCC3,-5.1*,11,0.72,-1.5,2,-0.82
Cc1ccc(Nc2c([N+](=O)[O-])cc(C(=O)N3CC(=O)Nc4ccccc43)cc2[N+](=O)[O-])c(C)c1,.,.,-1,.,.,.
CCc1c(C)nc2ncnn2c1NCc1cccs1,.,.,0.35,.,.,.
CC(C)C(=O)Nc1cccc(-c2cnc3ccccc3n2)c1,.,.,2.7*,.,.,.
SMILES,D1 allo mod,HEK293 NFkB inh,DAT uptake mod,M1 agonist,Jurkat tox 60K,M1 antagonist
O=C(O)CSCCc1ccccn1,-1.1,1,0.32,1.3,5,0.061
CCN(CC)S(=O)(=O)c1cccc(-c2nnc(SCC(=O)c3cc(C)n(C4CC4)c3C)o2)c1,0.54,12,-5.8e-05,3.2*,7,-0.61
CCOc1cc(C(=O)NC)cc(OCC)c1OCC,.,-2,-0.027,-0.51,-1,0.0076
Cc1ccc(CN2CC34C=CC(O3)C(C(=O)NCc3ccc5c(c3)OCO5)C4C2=O)cc1 (stereo not drawn),.,11,-8.1*,.,.,.
O=C(Oc1ccc2c(c1)OCO2)c1cc2c(s1)CCC2,-1.6,2,1.6,0.57,43*,0.54
COC(=O)C(C)Sc1nc2c(c(=O)n1-c1ccccc1)SCC2 (stereo not drawn),0.96,14,-1.5,-0.56,.,-0.43
CCC(C(=O)NC1CCCCC1)n1c(SCc2cccc(C)c2)nc2ccncc21 (stereo not drawn),.,.,-0.47,.,.,.
